In ChEMBL document CHEMBL2429818, “Recognition of HIV-TAR RNA using neomycin-benzimidazole conjugates” (Bioorg Med Chem Lett, 2013):
Calls of active or inactive are those of the source. The rule behind the calls is not given here.

Columns and labels:
Nucleic Acid [1] = experiment: Displacement of fluorescein and rhodamine-labeled TAT peptide from HIV TAR RNA by FRET assay; type: nucleic-acid assay, Human immunodeficiency virus
Summary of the method: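 Tat peptide carrying fluorescein/rhodamine FRET pair mixed 1:1 with TAR RNA (100 nM each) in 50 mM Tris, 20 mM KCl, pH 7.4. Complex titrated with ligand until fluorescence stopped changing; displacement read as loss of fluorescein emission. Isotherm fitted to a dose-response curve to give IC50, the level displacing 50% of bound peptide.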

Nucleic Acid [2] = experiment: Displacement of ethidium bromide from HIV TAR RNA by fluorescent intercalator displacement assay; type: nucleic-acid assay, Human immunodeficiency virus
Summary of the method: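 TAR RNA prebound with ethidium bromide, then titrated successively with ligand to displace the intercalator. The resulting binding isotherm was analysed for DC50, the ligand concentration displacing 50% of bound dye.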

Nucleic Acid [3] = experiment: Thermal stabilization of HIV TAR RNA assessed as change in melting temperature at 1:1 ligand to RNA ratio by UV-vis spectrophotometric analysis; type: nucleic-acid assay; conditions: Human immunodeficiency virus
[4] = Displacement of fluorescein-labeled REV peptide from HIV RRE RNA after 1 hr by fluorescence polarization assay; design: species or system Human immunodeficiency virus
Nucleic Acid [5] = experiment: Binding affinity to HIV TAR RNA at 1.6 equiv after 5 mins by circular dichroism analysis; type: nucleic-acid assay; conditions: Human immunodeficiency virus
Summary of the method: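 TAR RNA titrated serially with ligand in small increments; after each addition the complex was stirred and equilibrated 5 min before recording the CD spectrum (average of three scans). Buffer 10 mM sodium cacodylate, 0.5 mM EDTA, 100 mM KCl, pH 6.8, at 20 °C.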

CN1CCN(c2ccc3nc(-c4ccc(OCCn5cc(-c6ccc(-c7cn(C[C@H]8O[C@@H](O[C@@H]9[C@@H](O)[C@H](N)C[C@H](N)[C@H]9O[C@H]9O[C@H](CN)[C@@H](O)[C@H](O)[C@H]9N)[C@H](O)[C@@H]8O[C@H]8O[C@@H](CN)[C@@H](O)[C@H](O)[C@H]8N)nn7)cc6)nn5)cc4)[nH]c3c2)CC1
IC50 (Nucleic Acid [1]): 0.379 µM
DC50 (Nucleic Acid [2]): 0.18 µM
ΔTm (Nucleic Acid [3]): 3 °C

C#CCOc1ccc(-c2nc3ccc(N4CCN(C)CC4)cc3[nH]2)cc1
ΔTm (Nucleic Acid [3]): 1 °C

CN1CCN(c2ccc3nc(-c4ccc(OCc5cn(CCCCCn6cc(CCCCc7cn(C[C@H]8O[C@@H](O[C@@H]9[C@@H](O)[C@H](N)C[C@H](N)[C@H]9O[C@H]9O[C@H](CN)[C@@H](O)[C@H](O)[C@H]9N)[C@H](O)[C@@H]8O[C@H]8O[C@@H](CN)[C@@H](O)[C@H](O)[C@H]8N)nn7)nn6)nn5)cc4)[nH]c3c2)CC1
IC50 (Nucleic Acid [1]): 0.851 µM
DC50 (Nucleic Acid [2]): 0.15 µM
ΔTm (Nucleic Acid [3]): 2.1 °C

CN1CCN(c2ccc3nc(-c4ccc(OCc5cn(CCCCCCCCCCn6cc(CCCCc7cn(C[C@H]8O[C@@H](O[C@@H]9[C@@H](O)[C@H](N)C[C@H](N)[C@H]9O[C@H]9O[C@H](CN)[C@@H](O)[C@H](O)[C@H]9N)[C@H](O)[C@@H]8O[C@H]8O[C@@H](CN)[C@@H](O)[C@H](O)[C@H]8N)nn7)nn6)nn5)cc4)[nH]c3c2)CC1
IC50 (Nucleic Acid [1]): 1.38 µM
DC50 (Nucleic Acid [2]): 0.18 µM
ΔTm (Nucleic Acid [3]): 4 °C

CN1CCN(c2ccc3nc(-c4ccc(OCCn5cc(COCc6cn(C[C@H]7O[C@@H](O[C@@H]8[C@@H](O)[C@H](N)C[C@H](N)[C@H]8O[C@H]8O[C@H](CN)[C@@H](O)[C@H](O)[C@H]8N)[C@H](O)[C@@H]7O[C@H]7O[C@@H](CN)[C@@H](O)[C@H](O)[C@H]7N)nn6)nn5)cc4)[nH]c3c2)CC1
IC50 (Nucleic Acid [1]): 1.28 µM
DC50 (Nucleic Acid [2]): 0.078 µM
ΔTm (Nucleic Acid [3]): 3 °C

CN1CCN(c2ccc3nc(-c4ccc(OCCn5cc(CCCCCCc6cn(C[C@H]7O[C@@H](O[C@@H]8[C@@H](O)[C@H](N)C[C@H](N)[C@H]8O[C@H]8O[C@H](CN)[C@@H](O)[C@H](O)[C@H]8N)[C@H](O)[C@@H]7O[C@H]7O[C@@H](CN)[C@@H](O)[C@H](O)[C@H]7N)nn6)nn5)cc4)[nH]c3c2)CC1
IC50 (Nucleic Acid [1]): 0.949 µM
DC50 (Nucleic Acid [2]): 0.081 µM
ΔTm (Nucleic Acid [3]): 5.4 °C

CN1CCN(c2ccc3nc(-c4ccc(OCCn5cc(CCCc6cn(C[C@H]7O[C@@H](O[C@@H]8[C@@H](O)[C@H](N)C[C@H](N)[C@H]8O[C@H]8O[C@H](CN)[C@@H](O)[C@H](O)[C@H]8N)[C@H](O)[C@@H]7O[C@H]7O[C@@H](CN)[C@@H](O)[C@H](O)[C@H]7N)nn6)nn5)cc4)[nH]c3c2)CC1
IC50 (Nucleic Acid [1]): 0.507 µM
DC50 (Nucleic Acid [2]): 0.14 µM
ΔTm (Nucleic Acid [3]): 4.1 °C

CN1CCN(c2ccc3nc(-c4ccc(OCc5cn(CCCCCCn6cc(CCCCc7cn(C[C@H]8O[C@@H](O[C@@H]9[C@@H](O)[C@H](N)C[C@H](N)[C@H]9O[C@H]9O[C@H](CN)[C@@H](O)[C@H](O)[C@H]9N)[C@H](O)[C@@H]8O[C@H]8O[C@@H](CN)[C@@H](O)[C@H](O)[C@H]8N)nn7)nn6)nn5)cc4)[nH]c3c2)CC1
IC50 (Nucleic Acid [1]): 1.37 µM
DC50 (Nucleic Acid [2]): 0.2 µM
ΔTm (Nucleic Acid [3]): 3.8 °C

NC[C@@H]1O[C@H](O[C@H]2[C@@H](O)[C@H](O[C@@H]3[C@@H](O)[C@H](N)C[C@H](N)[C@H]3O[C@H]3O[C@H](CN)[C@@H](O)[C@H](O)[C@H]3N)O[C@@H]2CO)[C@H](N)[C@@H](O)[C@@H]1O [FRAMYCETIN]
IC50 (Nucleic Acid [1]): 1.47 µM
ΔTm (Nucleic Acid [3]): 2 °C

CN1CCN(c2ccc3nc(-c4ccc(OCc5cn(Cn6cc(CCCCc7cn(C[C@H]8O[C@@H](O[C@@H]9[C@@H](O)[C@H](N)C[C@H](N)[C@H]9O[C@H]9O[C@H](CN)[C@@H](O)[C@H](O)[C@H]9N)[C@H](O)[C@@H]8O[C@H]8O[C@@H](CN)[C@@H](O)[C@H](O)[C@H]8N)nn7)nn6)nn5)cc4)[nH]c3c2)CC1
IC50 (Nucleic Acid [1]): 0.411 µM
DC50 (Nucleic Acid [2]): 0.184 µM
ΔTm (Nucleic Acid [3]): 2.5 °C

CN1CCN(c2ccc3nc(-c4ccc(OCCn5cc(CCc6cn(C[C@H]7O[C@@H](O[C@@H]8[C@@H](O)[C@H](N)C[C@H](N)[C@H]8O[C@H]8O[C@H](CN)[C@@H](O)[C@H](O)[C@H]8N)[C@H](O)[C@@H]7O[C@H]7O[C@@H](CN)[C@@H](O)[C@H](O)[C@H]7N)nn6)nn5)cc4)[nH]c3c2)CC1
IC50 (Nucleic Acid [1]): 0.337 µM
DC50 (Nucleic Acid [2]): 0.083 µM
ΔTm (Nucleic Acid [3]): 3.4 °C

CN1CCN(c2ccc3nc(-c4ccc(OCc5cn(C[C@H]6O[C@@H](O[C@@H]7[C@@H](O)[C@H](N)C[C@H](N)[C@H]7O[C@H]7O[C@H](CN)[C@@H](O)[C@H](O)[C@H]7N)[C@H](O)[C@@H]6O[C@H]6O[C@@H](CN)[C@@H](O)[C@H](O)[C@H]6N)nn5)cc4)[nH]c3c2)CC1
IC50 [4]: 0.768 µM
IC50 (Nucleic Acid [1]): 0.272 µM
Activity (Nucleic Acid [5]): Active
DC50 (Nucleic Acid [2]): 0.033 µM
ΔTm (Nucleic Acid [3]): 5.6 °C
